Experimental data from article PMC10362183 (Heliyon, 2023).
Where two headings read alike, the source gives them in different places.

Experiments:
[1] = tested on: human monocytes (U-937 ATCC CRL-1593.2); test: Cytotoxic activity, MTT assay on U-937 cells; format: cell-based; conditions: 72 h
How it was run: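 Exponential-phase cells at 1 × 10^5 cells/mL in RPMI-1640 with 10% FBS. Test compound (200, 50, 12.5, 3.125 μg/mL) was added in PBS with 0.5% DMSO for 72 h at 37 °C, 5% CO2. MTT was then added for 3 h, the reaction stopped with isopropanol/SDS, and absorbance read at 570 nm. Viability was taken relative to untreated cells, with blank subtraction. LC50 was by probit linear regression. Triplicates, ≥2 independent experiments.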

[2] = tested on: intracellular amastigotes of L. panamensis (MHOM/CO/87/UA140-EGFP strain); test: Antileishmanial activity on intracellular amastigotes, flow cytometry; format: cell-based
How it was run: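 U-937 cells (3 × 10^5 cells/mL, RPMI-1640, 0.1 μg/mL PMA) infected with stationary-phase EGFP-transfected promastigotes at 15:1 for 3 h at 34 °C, then washed. After 24 h, test compound was added at 50, 12.5, 3.125 and 0.78 μg/mL for 72 h at 37 °C, 5% CO2. Amphotericin B served as positive control. Detached cells were read by flow cytometry (488/525 nm, 10,000 events). EC50 was by probit from MFI relative to untreated wells. Triplicates, ≥2 independent experiments.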

[3] = tested on: Trypanosoma cruzi (Tulahuen strain transfected with the β-galactosidase gene); test: Antitrypanosomal activity on intracellular amastigotes, β-galactosidase readout; format: cell-based; conditions: read-out: Trypanosomal CE50; intracellular amastigotes in U-937 cells, 72 h
[4] = tested on: P. falciparum (3D7 strain); test: Antiplasmodial activity, LDH assay; format: cell-based
[5] = Electrochemical measurements; format: physicochemical; conditions: cyclical cathodic and anodic currents, low potential range, ACN, TBAB 0.1 M
How it was run: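 Cyclic voltammetry used a glassy carbon working electrode, Ag/AgCl reference and platinum counter electrode, in acetonitrile with 0.1 M TBAB as supporting electrolyte. The scan ran from −1.5 to 2.5 V at 150 mV/s. p-Quinone was run under the same conditions as experimental control.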

[6] = read-out: Leishmanial CE50, intracellular amastigotes in U-937 cells, 72 h
[7] = read-out: Plasmodial CE50, 3D7 strain, 72 h
[8] = Leishmania panamensis, U-937, 72 h, read-out: Leishmanial CE50
[9] = Plasmodium falciparum, 3D7, 72 h, read-out: Plasmodial CE50, 3D7 strain, 72 h
[10] = Leishmania panamensis, read-out: Antileishmanial activity

Row | Molecule | Cytotoxicity CL50 [1] [µM] | EC50 [2, 8] [µM] | EC50 [4, 9] [µM] | further results
1 | 3-(4-Chlorobenzyl)-4H-thiochromen-4-one 1,1-dioxide [Compound 14c] | 20.81 | – | – | EC50 ([2]; read-out: Antileishmanial activity, Table 2, own compounds, repeats Table 1): 18.2 µM; EC50 [2, 6]: 18.2 µM; EC50 [3]: 129 µM; EC50 [4, 7]: 46.7 µM
2 | 6-Phenyl-4H-thiochromen-4-one 1,1-dioxide [Compound 21d] | 276.03 | – | – | EC50 [2, 6]: 691 µM; EC50 [3]: 260 µM; EC50 [4, 7]: 75.4 µM
3 | 6-Phenyl-4H-thiochromen-4-one 1,1-dioxide [Compound 21e] | 254.35 | – | – | EC50 [2, 6]: 74 µM; EC50 [3]: 735 µM; EC50 [4, 7]: 61.4 µM
4 | O=C1C=CS(=O)(=O)c2ccccc21 [Compound 6a, 4H-Thiochromen-4-one 1,1-dioxide] | – | 137 | 717 | electrochemical behavior [5]: unexpected capacitive behavior
5 | O=C1C=CS(=O)(=O)c2ccc(F)cc21 [Compound 6b, 6-Fluoro-4H-thiochromen-4-one 1,1-dioxide] | 274.83 | – | 111 | –
6 | O=C1C=CS(=O)(=O)c2ccc(Cl)cc21 [Compound 6c, 6-Chloro-4H-thiochromen-4-one 1,1-dioxide] | 215.05 | – | 89.9 | –
7 | O=C1C=CS(=O)(=O)c2ccc(Br)cc21 [Compound 6d, 6-Bromo-4H-thiochromen-4-one 1,1-dioxide] | – | 106 | 71.2 | –
8 | O=C1C=CS(=O)(=O)c2cc(Br)ccc21 [Compound 6e, 7-Bromo-4H-thiochromen-4-one 1,1-dioxide] | 252.48 | – | 76.3 | –
9 | O=C1C=CS(=O)(=O)c2c(Br)cccc21 [Compound 6f, 8-Bromo-4H-thiochromen-4-one 1,1-dioxide] | 318.45 | 149 | 82.8 | –
10 | CC1=CC(=O)c2ccccc2S1(=O)=O [Compound 11a, 2-Methyl-4H-thiochromen-4-one 1,1 dioxide] | 59.12 | 35.6 | 140 | –
11 | O=C1C(Cc2ccccc2Cl)=CS(=O)(=O)c2ccccc21 [Compound 14a, 3-(2-Chlorobenzyl)-4H-thiochromen-4-one 1,1-dioxide] | 83.61 | 289 | 71.2 | –
12 | O=C1C(Cc2ccc(Cl)cc2)=CS(=O)(=O)c2ccccc21 [Compound 14b, 3-(4-Chlorobenzyl)-4H-thiochromen-4-one 1,1-dioxide] | – | 63.6 | 50.6 | EC50 [2, 10]: 63.6 µM
13 | O=C1C(Cc2ccco2)=CS(=O)(=O)c2ccccc21 [Compound 17a, 3-(Furan-2-yl-methyl)-4H-thiochromen-4-one 1,1-dioxide] | – | 72.9 | 70.2 | EC50 [2, 10]: 72.9 µM
14 | O=C1C(Cc2cccs2)=CS(=O)(=O)c2ccccc21 [Compound 17b, 3-(Thiophen-2-yl-methyl)-4H-thiochromen-4-one 1,1-dioxide] | 12.70 | 16.5 | 99.3 | EC50 [2, 10]: 16.5 µM
15 | O=C1C=CS(=O)(=O)c2ccc(-c3cc(C(F)(F)F)cc(C(F)(F)F)c3)cc21 [Compound 21a, 6-(3,5-Bis(trifluoromethyl)phenyl) 4 H-thiochromen-4-one 1,1-dioxide] | 83.61 | 289 | 71.2 | –
16 | O=C1C=CS(=O)(=O)c2cc(-c3cc(C(F)(F)F)cc(C(F)(F)F)c3)ccc21 [Compound 21b, 7-(3,5-Bis(trifluoromethyl)phenyl)-4H-thiochromen-4-one 1,1-dioxide] | 49.16 | 102 | 98.1 | –
17 | O=C1C=CS(=O)(=O)c2c1cccc2-c1cc(C(F)(F)F)cc(C(F)(F)F)c1 [Compound 21c, 8-(3,5-Bis(trifluoromethyl)phenyl)-4H-thiochromen-4-one 1,1-dioxide] | 23.20 | 9.3 | 71.4 | EC50 [2, 10]: 9.3 µM
